The values that follow come from ChEMBL document CHEMBL4371011, “Pyrrolone Derivatives as Intracellular Allosteric Modulators for Chemokine Receptors: Selective and Dual-Targeting Inhibitors of CC Chemokine Receptors 1 and 2” (J Med Chem, 2018).

Molecules are shown by their SMILES. Calls of active or inactive are those of the source. The rule behind the calls is not given here.

What is called inhibition is the change of the read-out against control, counted positive when it falls.

In assay [1] the target is T1, C-C chemokine receptor type 2 (Homo sapiens, UniProt P41597). The assay can be described thus: Displacement of [3H]-CCR2-RA-[R] from human TEV protease site linked CCR2b expressed in human U20S cell membranes co-expressing Gal4-VP16 transcription factor at 1 uM after 120 mins by scintillation spectrometry relative to control. On the technique in general: In a radioligand displacement assay an active substance lowers the binding of a labelled ligand.
Target sequence in this assay (P41597 whole entry, looked up, the tested form may be a part): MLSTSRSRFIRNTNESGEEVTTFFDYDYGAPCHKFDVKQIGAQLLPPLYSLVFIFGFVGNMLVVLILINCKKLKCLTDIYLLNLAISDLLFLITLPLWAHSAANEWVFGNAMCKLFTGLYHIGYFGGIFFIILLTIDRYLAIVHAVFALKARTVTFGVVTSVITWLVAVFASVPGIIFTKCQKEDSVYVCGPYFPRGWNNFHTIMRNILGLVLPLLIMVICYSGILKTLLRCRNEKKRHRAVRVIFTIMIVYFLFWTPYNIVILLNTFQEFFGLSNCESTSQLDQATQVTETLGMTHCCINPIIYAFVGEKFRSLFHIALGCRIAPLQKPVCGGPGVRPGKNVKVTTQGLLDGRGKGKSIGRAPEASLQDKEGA

Assay [2] concerns the target T2, C-C chemokine receptor type 1 (Homo sapiens) (UniProt P32246).
T2 sequence (whole entry): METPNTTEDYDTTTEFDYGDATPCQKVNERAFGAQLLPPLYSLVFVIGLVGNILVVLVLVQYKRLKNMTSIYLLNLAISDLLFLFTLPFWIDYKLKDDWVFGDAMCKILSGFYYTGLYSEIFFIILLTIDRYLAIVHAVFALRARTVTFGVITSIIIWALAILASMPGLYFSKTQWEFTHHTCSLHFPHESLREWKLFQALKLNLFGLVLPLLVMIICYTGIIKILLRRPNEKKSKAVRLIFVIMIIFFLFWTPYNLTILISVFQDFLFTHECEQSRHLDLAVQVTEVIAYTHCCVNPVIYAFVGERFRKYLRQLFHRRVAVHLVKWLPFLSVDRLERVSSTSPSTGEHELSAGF
The assay can be described thus: Displacement of [3H]-CCR2-RA-[R] from human TEV protease site linked CCR1 expressed in human U20S cell membranes co-expressing Gal4-VP16 transcription factor at 1 uM after 120 mins by scintillation spectrometry relative to control.

Assay [3] deals with T2, C-C chemokine receptor type 1 (Homo sapiens). The assay can be described thus: Inverse agonist activity at human TEV protease site linked CCR1 expressed in human U20S cell membranes co-expressing Gal4-VP16 transcription factor assessed as decrease in basal activity at 100 uM after 90 mins in presence of 20 uM GDP by [35S]GTPgammaS binding assay relative to control. Format: functional. Put shortly: (§1)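 Basal [35S]GTPγS binding on human CCR1 U2OS membranes (10 μg) with saponin, in Tris/MgCl2/NaCl/EDTA/0.05% BSA, pH 7.4, without chemokine. Compound was tested at 100 μM with GDP at 1, 10 or 20 μM. Preincubation was 30 min at 25 °C, then 90 min after adding 0.3 nM [35S]GTPγS. Filtration and scintillation read-out; decrease versus basal.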
For orientation: GTPγS resists hydrolysis and so accumulates on activated G proteins.

The target of assay [4] is T1, C-C chemokine receptor type 2. In words: Displacement of [3H]-CCR2-RA-[R] from human TEV protease site linked CCR2b expressed in human U20S cell membranes co-expressing Gal4-VP16 transcription factor after 120 mins by scintillation spectrometry.
Target sequence in this assay (P41597 whole entry, the tested form may be a part): as the sequence (P41597 whole entry, looked up, the tested form may be a part) above
The target of assay [5] is T3, C-C chemokine receptor type 1 (Homo sapiens, UniProt P32246).
T3 sequence (P32246 whole entry): T2 sequence (whole entry)
In words: Antagonist activity at human TEV protease site linked CCR1 expressed in human U20S cell membranes co-expressing Gal4-VP16 transcription factor assessed as reduction in CCL3-induced G-protein activation preincubated for 30 mins in presence of CCL3 followed by incubation of 90 mins by [35S]GTPgammaS binding assay. Format: functional. Put shortly: (§2)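 Stably transfected U2OS membranes (10 μg; human CCR1 or CCR2b) in 50 mM Tris-HCl pH 7.4 with 5 mM MgCl2, 100 mM NaCl, 1 mM EDTA, 0.05% BSA, 10 μM GDP and 10 μg saponin. Preincubated with graded compound plus 8 nM CCL3 (CCR1) or 20 nM CCL2 (CCR2), then 0.3 nM [35S]GTPγS for 90 min at 25 °C.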

The target of assay [6] is T2, C-C chemokine receptor type 1 (Homo sapiens). The assay can be described thus: Inverse agonist activity at human TEV protease site linked CCR1 expressed in human U20S cell membranes co-expressing Gal4-VP16 transcription factor assessed as decrease in basal activity at 100 uM after 90 mins in presence of 10 uM GDP by [35S]GTPgammaS binding assay relative to control. Format: functional. The gist of the method:
as §1

Assay [7] addresses T1, C-C chemokine receptor type 2. The assay can be described thus: Antagonist activity at human TEV protease site linked CCR2b expressed in human U20S cell membranes co-expressing Gal4-VP16 transcription factor assessed as reduction in CCL2-induced G-protein activation preincubated for 30 mins in presence of CCL2 followed by incubation of 90 mins by [35S]GTPgammaS binding assay. Type of assay: functional. The gist of the method:
as §2
Target sequence in this assay (P41597 whole entry, the tested form may be a part): as the sequence (P41597 whole entry, looked up, the tested form may be a part) above

Assay [8] deals with T3, C-C chemokine receptor type 1. The assay can be described thus: biochemical.
Assay [9] addresses T2, C-C chemokine receptor type 1 (Homo sapiens). In words: Inverse agonist activity at human TEV protease site linked CCR1 expressed in human U20S cell membranes co-expressing Gal4-VP16 transcription factor assessed as decrease in basal activity after 90 mins in presence of 1 uM GDP by [35S]GTPgammaS binding assay relative to control. Type of assay: functional. The gist of the method: as §1

The species entered for another assay is Homo sapiens. In words: Selectivity ratio of IC50 for human TEV protease site linked CCR1 expressed in human U20S cell membranes co-expressing Gal4-VP16 transcription factor to IC50 for human TEV protease site linked CCR2b expressed in human U20S cell membranes co-expressing Gal4-VP16 transcription factor. Format: cell-based.
For assay [10], the target named is T2, C-C chemokine receptor type 1 (Homo sapiens). In words: Inverse agonist activity at human TEV protease site linked CCR1 expressed in human U20S cell membranes co-expressing Gal4-VP16 transcription factor assessed as decrease in basal activity at 100 uM after 90 mins in presence of 1 uM GDP by [35S]GTPgammaS binding assay relative to control. Type of assay: functional. The gist of the method: as §1

The target in assay [11] is T1, C-C chemokine receptor type 2. In words: Inverse agonist activity at human TEV protease site linked CCR2b expressed in human U20S cell membranes co-expressing Gal4-VP16 transcription factor assessed as decrease in basal activity at 100 uM after 90 mins in presence of GDP by [35S]GTPgammaS binding assay relative to control. Type of assay: functional. The gist of the method:
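Basal G-protein activation on human CCR2b U2OS membranes (10 μg) plus 10 μg saponin and 10 μM GDP, pH 7.4 Tris buffer with NaCl, EDTA and BSA, no CCL2. Compound preincubated 30 min at 25 °C, then 90 min with 0.3 nM [35S]GTPγS. Bound label measured after filtration; change from basal.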
Target sequence in this assay (P41597 whole entry, looked up, the tested form may be a part): as the sequence (P41597 whole entry, looked up, the tested form may be a part) above

`CC(=O)C1=C(O)C(=O)N(c2cccc(F)c2)C1C1CCCCC1` (stereo not drawn): the values for the inhibition in assay [1] and in assay [2] were 47% and 44%, respectively.
In the case of `CC(=O)C1=C(O)C(=O)N(c2ccc(Cl)c(C)c2)C1C1CCCCC1` (stereo not drawn), the values for the inhibition in assay [3], in assay [6] and in assay [10] were 25%, 26% and 22%, respectively. The Ki in assay [4] (read-out: Ki) was 9 nM; in assay [4] (read-out: pKi (converted)) it was 8.13 nM; in assay [8] it was 31 nM. Besides, the IC50 in [5] (read-out: IC50) was 1940 nM; in assay [5] (read-out: pIC50 (converted)), 1860 nM; in [7] (read-out: IC50), 40 nM; in assay [7] (read-out: pIC50 (converted)), 33.9 nM. In assay [9], the outcome was Active. Besides, the Ratio IC50 in the assay listed under Homo sapiens is 48.
For `Cc1ccc(N2C(=O)C(O)=C(C(=O)OC(C)C)C2C2CCCCC2)cc1` (stereo not drawn), the inhibition in assay [1] is 6%; in assay [2], 36%.
Turning to `O=C(C1=C(O)C(=O)N(c2ccc(Br)cc2F)C1C1CCCCC1)C1CC1` (stereo not drawn), the Ki was 15 nM in assay [4] (read-out: Ki) and 5 nM in assay [8]. Moreover, in assay [11], the Imax was determined as 27%. Moreover, the IC50 in [5] (read-out: IC50) is 950 nM; in [5] (read-out: pIC50 (converted)) it was 933 nM; in assay [7] (read-out: IC50), 330 nM; in assay [7] (read-out: pIC50 (converted)), 288 nM. The outcome in [9] was Active. In addition, the Ratio IC50 in the assay filed under Homo sapiens turned out to be 3.
For the molecule `CCOC(=O)C1=C(O)C(=O)N(c2ccc(C)cc2)C1C1CCCCC1` (stereo not drawn), the Ki in assay [8] is 200 nM. Further, in assay [1], the inhibition stood at 31%.
Consider `COc1ccc(C2C(C(C)=O)=C(O)C(=O)N2c2ccc(C)cc2)cc1` (stereo not drawn), for which the Ki in assay [8] amounted to 541 nM. In assay [1], this molecule yielded an inhibition of 5%.
`CC(=O)C1=C(O)C(=O)N(c2cccc(C(F)(F)F)c2)C1C1CCCCC1` (stereo not drawn): the Ki is 305 nM in assay [4] (read-out: Ki) and 288 nM in [4] (read-out: pKi (converted)). The inhibition in assay [2] turned out to be 25%.
In the case of `COc1cccc(C2C(C(C)=O)=C(O)C(=O)N2c2ccc(C)cc2)c1` (stereo not drawn), the figures for the inhibition in assay [1] and in [2] were 0% and 28%, respectively.
For `CC(=O)C1=C(O)C(=O)N(c2ccc(C)cc2)C1c1cccc(C)c1` (stereo not drawn), the inhibition in assay [1] was found to be 11%; in assay [2], 47%.
As to `CC(=O)C1=C(O)C(=O)N(c2ccccc2)C1C1CCCCC1` (stereo not drawn), the inhibition was 45% in [1] and 42% in assay [2].
As for `O=C(C1=C(O)C(=O)N(c2ccc(Br)cc2F)C1c1cccc(Br)c1)C1CC1` (stereo not drawn), the Imax in assay [11] was 58%. Also, the IC50 in assay [5] (read-out: IC50) was 8640 nM; in [5] (read-out: pIC50 (converted)), 8510 nM; in assay [7] (read-out: IC50), 8770 nM. This molecule also had a Ki in assay [8] of 50 nM. For the same molecule, the inhibition in assay [1] came to 45%. Besides, in assay [9], the result was Active.
On to `CC(=O)C1=C(O)C(=O)N(c2ccc(Br)cc2F)C1C1CCCCC1` (stereo not drawn), for which the Ki in assay [4] (read-out: Ki) is 6 nM. Further, the IC50 in [5] (read-out: IC50) is 590 nM; in assay [5] (read-out: pIC50 (converted)), 550 nM; in assay [7] (read-out: IC50), 30 nM. Besides, the result in assay [9] was Active. For the same molecule, in the assay filed under Homo sapiens, the Ratio IC50 was 19.
In the case of `CC(=O)C1=C(O)C(=O)N(c2ccc(C)cc2)C1c1cccc(Br)c1` (stereo not drawn), the Ki in [8] is 181 nM. The same molecule yielded an inhibition in assay [1] of 19%.
